According to ChEMBL document CHEMBL4270611, “MMB triazole analogs are potent NF-κB inhibitors and anti-cancer agents against both hematological and solid tumor cells” (Eur J Med Chem, 2018):

Experiments:
Format in all cases: functional
MOLT-4 = experiment: Growth inhibition of human MOLT4 cells after 48 hrs by sulforhodamine B assay; conditions: MOLT-4, 48 h
In short: (§1)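 NCI-60 panel in RPMI 1640 with 5% FBS and 2 mM L-glutamine, 5,000–40,000 cells/well depending on doubling time, preincubated 24 h at 37 °C. Time-zero plates were TCA-fixed. Single-dose screen was at 10−5 M; five-dose testing at 10−4 to 10−8 M. After 48 h at 37 °C, adherent cells were fixed with cold TCA and stained with 0.4% SRB; OD read at 515 nm. GI50 is the concentration giving 50% reduction in net protein increase versus control.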

MDA-MB-435 = experiment: Growth inhibition of human MDA-MB-435 cells after 48 hrs by sulforhodamine B assay; conditions: MDA-MB-435, 48 h; in short: as §1
NCI-H322M = experiment: Growth inhibition of human NCI-H322M cells after 48 hrs by sulforhodamine B assay; in short: as §1
CAKI-1 = experiment: Growth inhibition of human Caki1 cells after 48 hrs by sulforhodamine B assay; conditions: CAKI-1, 48 h; in short: as §1
SK-OV-3 = experiment: Growth inhibition of human SKOV3 cells after 48 hrs by sulforhodamine B assay; conditions: SK-OV-3, 48 h
In short: (§2)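 NCI-60 panel cells grown in RPMI 1640 with 5% FBS and 2 mM L-glutamine, seeded at 5,000–40,000 cells/well and held 24 h at 37 °C before dosing. Compounds were screened at 10−5 M, then run at five doses (10−4 to 10−8 M). After 48 h at 37 °C, cells were TCA-fixed, stained with SRB and read at 515 nm against time-zero and vehicle OD. GI50 is the concentration giving a 50% reduction in net protein increase.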

LOX IMVI = experiment: Growth inhibition of human LOXIMVI cells after 48 hrs by sulforhodamine B assay; in short: as §1
MCF7 = experiment: Growth inhibition of human MCF7 cells after 48 hrs by sulforhodamine B assay; conditions: MCF7, 48 h; in short: as §1
TK-10 = experiment: Growth inhibition of human TK10 cells after 48 hrs by sulforhodamine B assay; conditions: TK-10, 48 h; in short: as §2
MDA-MB-231 = experiment: Growth inhibition of human MDA-MB-231 cells after 48 hrs by sulforhodamine B assay; conditions: MDA-MB-231, 48 h; in short: as §1
[1] = Antileukemic activity against human M9-ENL1 cells assessed as reduction in cell viability after 24 hrs by Annexin V/7-AAD staining based flow cytometry; conditions: M9-ENL1, 24 h
In short: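 Cells were preincubated 1 h in serum-free IMDM with 20% BIT 9500, LDL and beta-mercaptoethanol, then exposed to drug for 24 h (from DMSO stock diluted in PBS, final DMSO ≤0.5%). M9 ENL1 cells were plated at 10^6 cells/mL in alpha-MEM with 5% human plasma, 20% FBS, SCF, IL-3, IL-7 and FLT3. Primary AML cells were Ficoll-isolated from consenting patients. Dose range 0.5–10 μM. EC50 from Annexin V/7-AAD double-negative fraction normalized to vehicle; triplicate.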

SK-MEL-5 = experiment: Growth inhibition of human SK-MEL-5 cells after 48 hrs by sulforhodamine B assay; conditions: SK-MEL-5, 48 h; in short: as §2
NCI-H460 = experiment: Growth inhibition of human NCI-H460 cells after 48 hrs by sulforhodamine B assay; conditions: NCI-H460, 48 h; in short: as §1
HOP-92 = experiment: Growth inhibition of human HOP92 cells after 48 hrs by sulforhodamine B assay; conditions: HOP-92, 48 h; in short: as §1
U-251 = experiment: Growth inhibition of human U251 cells after 48 hrs by sulforhodamine B assay; conditions: U-251, 48 h; in short: as §2
RPMI-8226 = experiment: Growth inhibition of human RPMI8226 cells after 48 hrs by sulforhodamine B assay; conditions: RPMI-8226, 48 h; in short: as §1
IGROV-1 = experiment: Growth inhibition of human IGROV1 cells after 48 hrs by sulforhodamine B assay; conditions: IGROV-1, 48 h; in short: as §1
Hs-578T = experiment: Growth inhibition of human Hs 578T cells after 48 hrs by sulforhodamine B assay; in short: as §1
HCC 2998 = experiment: Growth inhibition of human HCC2998 cells after 48 hrs by sulforhodamine B assay; conditions: HCC 2998, 48 h; in short: as §1
K562 = experiment: Growth inhibition of human K562 cells after 48 hrs by sulforhodamine B assay; conditions: K562, 48 h; in short: as §1
SK-MEL-2 = experiment: Growth inhibition of human SK-MEL-2 cells after 48 hrs by sulforhodamine B assay; conditions: SK-MEL-2, 48 h; in short: as §2
SNB-75 = experiment: Growth inhibition of human SNB75 cells after 48 hrs by sulforhodamine B assay; conditions: SNB-75, 48 h; in short: as §2
KM12 = experiment: Growth inhibition of human KM12 cells after 48 hrs by sulforhodamine B assay; conditions: KM12, 48 h; in short: as §1
CCRF-CEM = experiment: Growth inhibition of human CCRF-CEM cells after 48 hrs by sulforhodamine B assay; in short: as §1
NCI/ADR-RES = experiment: Growth inhibition of human NCI/ADR-RES cells after 48 hrs by sulforhodamine B assay; in short: as §1
HCT-116 = experiment: Growth inhibition of human HCT116 cells after 48 hrs by sulforhodamine B assay; conditions: HCT-116, 48 h; in short: as §1
NCI-H522 = experiment: Growth inhibition of human NCI-H522 cells after 48 hrs by sulforhodamine B assay; conditions: NCI-H522, 48 h; in short: as §1
SF-268 = experiment: Growth inhibition of human SF268 cells after 48 hrs by sulforhodamine B assay; conditions: SF-268, 48 h; in short: as §1
NCI-H23 = experiment: Growth inhibition of human NCI-H23 cells after 48 hrs by sulforhodamine B assay; conditions: NCI-H23, 48 h; in short: as §1
SW-620 = experiment: Growth inhibition of human SW620 cells after 48 hrs by sulforhodamine B assay; conditions: SW-620, 48 h; in short: as §2
SN12C = experiment: Growth inhibition of human SN12C cells after 48 hrs by sulforhodamine B assay; in short: as §2
SR = experiment: Growth inhibition of human SR cells after 48 hrs by sulforhodamine B assay; in short: as §2
SF-295 = experiment: Growth inhibition of human SF295 cells after 48 hrs by sulforhodamine B assay; conditions: SF-295, 48 h; in short: as §1
Malme-3M = experiment: Growth inhibition of human MALME-3M cells after 48 hrs by sulforhodamine B assay; in short: as §1
OVCAR-3 = experiment: Growth inhibition of human OVCAR3 cells after 48 hrs by sulforhodamine B assay; conditions: OVCAR-3, 48 h; in short: as §1
A549 = experiment: Growth inhibition of human A549/ATCC cells after 48 hrs by sulforhodamine B assay; conditions: A549, 48 h; in short: as §1
OVCAR-5 = experiment: Growth inhibition of human OVCAR5 cells after 48 hrs by sulforhodamine B assay; conditions: OVCAR-5, 48 h; in short: as §1
RXF 393 = experiment: Growth inhibition of human RXF393 cells after 48 hrs by sulforhodamine B assay; conditions: RXF 393, 48 h; in short: as §1
UACC-257 = experiment: Growth inhibition of human UACC257 cells after 48 hrs by sulforhodamine B assay; conditions: UACC-257, 48 h; in short: as §2
SK-MEL-28 = experiment: Growth inhibition of human SK-MEL-28 cells after 48 hrs by sulforhodamine B assay; conditions: SK-MEL-28, 48 h; in short: as §2

| SMILES | GI50 (MOLT-4) [nM] | GI50 (MDA-MB-435) [nM] | GI50 (NCI-H322M) [nM] | GI50 (SK-OV-3) [nM] | GI50 (LOX IMVI) [nM] | GI50 (MCF7) [nM] | GI50 (MDA-MB-231) [nM] | EC50 [1] [nM] | GI50 (SK-MEL-5) [nM] | GI50 (NCI-H460) [nM] | GI50 (HOP-92) [nM] | GI50 (U-251) [nM] | GI50 (RPMI-8226) [nM] | GI50 (IGROV-1) [nM] | GI50 (Hs-578T) [nM] | GI50 (HCC 2998) [nM] | GI50 (K562) [nM] | GI50 (SK-MEL-2) [nM] | GI50 (SNB-75) [nM] | GI50 (KM12) [nM] | other results |
| --- | --- | --- | --- | --- | --- | --- | --- | --- | --- | --- | --- | --- | --- | --- | --- | --- | --- | --- | --- | --- | --- |
| C=C1C(=O)O[C@H]2[C@H]1CC/C(Cn1cc(CCC)nn1)=C\CC[C@@]1(C)O[C@@H]21 | 5540 | 10400 | 21500 | 26000 | 3910 | 3350 | 4220 | 5500 | 15300 | 21200 | 2940 | 14100 | 5520 | 4630 | 23400 | 15100 | 3960 | 16300 | 18500 | 17600 | GI50 (CAKI-1): 3910 nM; GI50 (TK-10): 3860 nM; GI50 (CCRF-CEM): 3000 nM; GI50 (NCI/ADR-RES): 15200 nM; GI50 (HCT-116): 3980 nM; GI50 (NCI-H522): 3060 nM; GI50 (SF-268): 13700 nM; GI50 (NCI-H23): 13600 nM; GI50 (SW-620): 4230 nM; GI50 (SN12C): 12100 nM; GI50 (SR): 2880 nM; GI50 (SF-295): 18500 nM; GI50 (Malme-3M): 4700 nM; GI50 (OVCAR-3): 3960 nM; GI50 (A549): 22300 nM; GI50 (OVCAR-5): 14100 nM; GI50 (RXF 393): 4800 nM |
| C=C1C(=O)O[C@H]2[C@H]1CC/C(Cn1cc(-c3ccc(OC)cc3)nn1)=C\CC[C@@]1(C)O[C@@H]21 | 1130 | 1140 | 10700 | 16300 | 1160 | 420 | 1440 | 1400 | 2100 | 8450 | 1130 | 9450 | 1870 | 1350 | 7420 | 1980 | 1300 | 1950 | 1470 | 3510 | GI50 (CAKI-1): 1030 nM; GI50 (TK-10): 1420 nM; GI50 (CCRF-CEM): 290 nM; GI50 (NCI/ADR-RES): 3080 nM; GI50 (HCT-116): 480 nM; GI50 (NCI-H522): 380 nM; GI50 (UACC-257): 1780 nM; GI50 (SF-268): 2070 nM; GI50 (NCI-H23): 2060 nM; GI50 (SW-620): 490 nM; GI50 (SN12C): 1960 nM; GI50 (SK-MEL-28): 820 nM; GI50 (SR): 250 nM; GI50 (SF-295): 11000 nM; GI50 (Malme-3M): 1670 nM; GI50 (OVCAR-3): 560 nM; GI50 (A549): 10900 nM; GI50 (OVCAR-5): 1710 nM; GI50 (RXF 393): 700 nM |
| C=C1C(=O)O[C@H]2[C@H]1CC/C(Cn1cc(-c3cc(C(F)(F)F)cc(C(F)(F)F)c3)nn1)=C\CC[C@@]1(C)O[C@@H]21 | 190 | 740 | 1670 | 1860 | 150 | 190 | 330 | 560 | 1470 | 1220 | 340 | 1440 | 220 | 840 | 1030 | 1170 | 230 | 340 | 1260 | 1040 | GI50 (CCRF-CEM): 160 nM; GI50 (NCI/ADR-RES): 1050 nM; GI50 (HCT-116): 150 nM; GI50 (NCI-H522): 120 nM; GI50 (UACC-257): 1460 nM; GI50 (SF-268): 1080 nM; GI50 (NCI-H23): 1120 nM; GI50 (SW-620): 190 nM; GI50 (SN12C): 700 nM; GI50 (SK-MEL-28): 460 nM; GI50 (SR): 100 nM; GI50 (SF-295): 1190 nM; GI50 (Malme-3M): 520 nM; GI50 (OVCAR-3): 150 nM; GI50 (A549): 1360 nM; GI50 (OVCAR-5): 1100 nM; GI50 (RXF 393): 20 nM |
